697 NFkB inh: inhibitors of the PMA/ionomycin-induced NF-kB reporter in 697 B cells; 697 B-cell NF-kB luciferase reporter, 16 h; inhibition, % at 4 µM; 330,000 compounds, 0.33% hits; AID 435022; in the data active = inhibition above about 35%
miR122 inh: miR-122 inhibition in Huh7 cells; activation (reporter increase), % at 12.5 µM; Huh7 miR-122 Renilla luciferase sensor, 48 h; neutral wells = 0, positive control = 100; 340,000 compounds, 0.3% hits;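 active = mean replicate activation score at least 90 and every replicate individually at or above 90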;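 also: higher luciferase means less miR-122 activity so hits act as miR-122 inhibitors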
Jurkat NFkB inh: inhibitors of the PMA/ionomycin-induced NF-kB reporter in Jurkat cells. 330,000 compounds, 0.53% hits. inhibition, % at 4 µM. PMA/ionomycin-induced NF-kB luciferase reporter, luminescence; in the data active = inhibition above about 50%
NR2E3 ag-1: agonists of human NR2E3 nuclear receptor; inhibition of corepressor binding, % at 3.98 µM; 360,000 compounds, 0.35% hits; Q9Y5X4; AID 602229; CHO-S Gal4-NCOR/VP16-NR2E3 two-hybrid, luciferase;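 active = inhibition above the mean of all tested compounds plus 3 SD, cut at about 70% in these data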;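 also: higher means lower luciferase signal from less NR2E3 corepressor binding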
Target sequence (Q9Y5X4 whole entry, looked up, the tested form may be a part): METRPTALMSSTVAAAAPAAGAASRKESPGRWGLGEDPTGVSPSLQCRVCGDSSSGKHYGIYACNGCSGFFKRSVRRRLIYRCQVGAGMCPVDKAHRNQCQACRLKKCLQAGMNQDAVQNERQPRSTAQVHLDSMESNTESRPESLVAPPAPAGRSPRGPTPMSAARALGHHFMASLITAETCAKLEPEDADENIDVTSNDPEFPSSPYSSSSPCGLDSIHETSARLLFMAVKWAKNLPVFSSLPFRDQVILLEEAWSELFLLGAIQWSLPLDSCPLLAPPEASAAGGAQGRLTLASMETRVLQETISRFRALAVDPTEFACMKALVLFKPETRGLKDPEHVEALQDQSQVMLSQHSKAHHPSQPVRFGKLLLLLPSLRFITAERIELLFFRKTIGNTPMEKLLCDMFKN
FGF22 binding: shifts melting point of recombinant human FGF22. AID 651658. 340,000 compounds, 1.5% hits. activity (Tm shift, normalised), % at 9.99 µM. recombinant FGF22 thermal shift, SYPRO orange fluorescence; percent of sucrose octasulfate shift, DMSO zero;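 active = mean Tm shift, scaled 0 neutral to 100 positive control, at about 1.3% or above, every replicate too, limit read from the data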
Target sequence (Q9HCT0 whole entry, looked up): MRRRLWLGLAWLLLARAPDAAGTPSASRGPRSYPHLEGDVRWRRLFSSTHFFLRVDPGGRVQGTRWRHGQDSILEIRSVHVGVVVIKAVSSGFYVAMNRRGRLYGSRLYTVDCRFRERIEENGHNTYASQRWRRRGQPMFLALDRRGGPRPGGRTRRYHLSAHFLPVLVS
NR2E3 ag-2: agonists of human nuclear receptor NR2E3. inhibition of corepressor binding, % at 4.78 µM. GST-NR2E3/biotin-RetCOR TR-FRET, 1536-well. 320,000 compounds, 0.12% hits. Q9Y5X4. AID 2300;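 active = percent inhibition above the cutoff of mean plus 3 SD of all tested compounds, set per screening campaign, cut at about 20% in these data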
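system = GST-tagged NR2E3 plus biotinylated RetCOR corepressor | input = 1.35 nM GST-NR2E3 | also added = 7 nM biotin-RetCOR | schedule = 5 h incubation at 4 °C | measured by = TR-FRET with europium anti-GST and streptavidin-D2, 340 nm excitation | read-out = percent loss of FRET ratio relative to control wells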
Hits are given with their value; i = inactive; nt = no result given; [ ] = another dose, or the depositor's remark. This is a sample that favours compounds with a hit; in the whole collection about 2.2% have one here.

SMILES	697 NFkB inh	miR122 inh	Jurkat NFkB inh	NR2E3 ag-1	FGF22 binding	NR2E3 ag-2
O=C(CN1CCC(NC(=O)c2ccccc2F)CC1)Nc1ccc2c(c1)OCCO2	i	i	i	i	43	i
C[C@@H]1CN([C@H](C)CO)C(=O)c2cc(NC(=O)Nc3ccc(F)cc3)ccc2O[C@@H](C)CCCCO[C@@H]1CN(C)S(=O)(=O)c1ccccc1	nt	i	nt	nt	i	nt
COc1ccccc1-c1cc(C(F)(F)F)nc(S(=O)(=O)CCCC(=O)NCc2ccc(F)cc2)n1	i	nt	i	i	1.4	i
C/C=C/c1ccc([C@@H]2[C@H](CO)N(Cc3ccccn3)[C@H]2CNC(C)=O)cc1	nt	i	nt	nt	i	nt
CC(C)C(NC(=O)c1ccccc1Br)c1ccccc1 (configuration not stated)	i	nt	i	i	42.9	i
CCCCN1C(=O)C(CC(=O)NCc2ccco2)CC(C(=O)N(CC)CC)=C1C (configuration not stated)	nt	i	nt	i	43	nt
O=C(CC(F)(F)F)N1C[C@H]2[C@@H](c3ccccc31)[C@@H](CO)N2C(=O)C1CCOCC1	nt	i	nt	nt	i	nt
C[C@@H]1CCCCO[C@H](CN(C)Cc2ccc(C(=O)O)cc2)[C@H](C)CN([C@@H](C)CO)C(=O)c2cc(NC(=O)Cc3ccccc3)ccc2O1	nt	i	nt	nt	i	nt
O=C1CCN(Cc2nc(-c3ccc(Cl)cc3)no2)CCN1	i	i	i	i	43.0	i
COCC(=O)N1[C@H](C#N)[C@@H](c2ccccc2-c2ccccc2)[C@H]1CO	nt	nt	nt	nt	i	nt
CC(C)CCNC(=O)NC(=O)CSc1nnc2ccccn12	i	i	i	i	nt	i
O=C(C1CCCCC1)N1C[C@@H]2[C@H](c3ccccc31)[C@@H](CO)N2CC1CCOCC1	nt	i	nt	nt	i	nt
O=C(c1cc(COc2ccc(F)cc2Cl)on1)N1CCN(C2CCCC2)CC1	i	i	i	i	i	i
CC1Sc2ccc(S(=O)(=O)NCCc3ccc(Cl)cc3)cc2NC1=O (configuration not stated)	i	i	i	i	i	i
CCOc1ccccc1N(CC(=O)Nc1cccnc1)S(=O)(=O)c1ccc(C)cc1	i	128.4	i	i	i	i
CN(c1ccc(-c2csc(NC(=O)CCCc3nc4ccccc4c(=O)[nH]3)n2)cc1)S(C)(=O)=O	nt	i	nt	i	44	nt
C[C@H]1CCCCO[C@@H](CN(C)S(=O)(=O)c2cccs2)[C@@H](C)CN([C@@H](C)CO)C(=O)c2cc(NC(=O)NC3CCCCC3)ccc2O1	nt	i	nt	nt	i	nt
CCc1c(C)nc2ncnn2c1NCCc1ccc(OC)c(OC)c1	i	i	i	i	i	i
Cc1c(CN2CCCC(CO)(Cc3cccc(Cl)c3)C2)cnn1C (configuration not stated)	i	i	i	i	43.0	i
CC1CCCCC1NC(=S)Nc1ccc(SC(F)F)cc1 (configuration not stated)	i	115	i	i	nt	i
NC(=O)C1CCN(C(=O)CNC(=O)c2ccc(F)cc2)CC1	i	nt	i	i	43.7	nt
Cn1c(N)c(C(=O)COC(=O)/C=C/c2ccc(Cl)cc2Cl)c(=O)n(C)c1=O	i	i	i	i	43.8	nt
COc1ccc(Cl)cc1C(=O)NNC(=O)CSc1nnc2ccccn12	i	i	i	i	44	i
O=C(c1ccc(Cl)cc1)C1CCCN(C(=O)/C=C/c2ccccn2)C1 (configuration not stated)	i	nt	i	i	44	i
Cc1nn(C)c(C)c1CNC(=O)Nc1cccc(Cl)c1	i	nt	i	i	43.4	i
SMILES	697 NFkB inh	miR122 inh	Jurkat NFkB inh	NR2E3 ag-1	FGF22 binding	NR2E3 ag-2
COc1ccc(OC)c(S(=O)(=O)Nc2ccccc2C(F)(F)F)c1	i	116.5	i	i	nt	i
C[C@H](CO)N1C[C@H](C)[C@H](CN(C)S(=O)(=O)c2ccccc2)OCCCC[C@H](C)Oc2ccc(NC(=O)C3CCCCC3)cc2C1=O	nt	i	nt	nt	nt	nt
Cc1ccn2c(NC(=O)c3ccccc3)c(-c3ccccc3)nc2c1	i	i	i	i	i	i
O=C(Nc1ccc2c(c1)[C@H]1C[C@H](CC(=O)N3CCCCC3)O[C@@H](CO)[C@H]1O2)c1ccc2c(c1)OCO2	nt	i	nt	nt	nt	nt
CO[C@H]1CN(C)C(=O)c2ccc(NC(C)=O)cc2OC[C@H](C)N(C(=O)c2cnccn2)C[C@H]1C	nt	i	nt	nt	nt	nt
Cc1cccc(NC(=S)NC23CN4CN(CN(C4)C2)C3)c1C	i	nt	i	i	43.8	i
O=C(c1ccccc1F)N1CC[C@H]2[C@H](CO)Nc3ccc(C#Cc4ccccc4)cc3[C@H]21	nt	i	nt	nt	i	nt
O=C(CCNS(=O)(=O)c1ccc(Cl)cc1)OCC(=O)N1CCN(C(=O)c2ccco2)CC1	i	nt	i	i	13	i
NS(=O)(=O)c1ccc(NC(=O)COC(=O)C2CCCCC2)cc1	i	nt	i	i	44	i
COc1ccccc1NS(=O)(=O)c1ccc(C)c(C(=O)Nc2ccc(S(=O)(=O)Nc3onc(C)c3C)cc2)c1	nt	i	nt	i	i	nt
CO[C@H]1CN(C)C(=O)c2cc(NC(=O)NC(C)C)ccc2OC[C@@H](C)N(Cc2ccc(-c3ccccn3)cc2)C[C@H]1C	nt	i	nt	nt	i	nt
COc1ccc(NS(=O)(=O)c2cccc(C(=O)NNC(=O)c3ccc(NC(C)=O)cc3)c2)cc1	i	i	i	i	i	i
OC[C@@H]1[C@@H](c2ccc(C#CC3(O)CCCC3)cc2)[C@H]2CN(Cc3cccnc3)CCCCN12	nt	i	nt	nt	i	nt
C[C@H](CO)N1C[C@H](C)[C@@H](CN(C)C(=O)NC2CCCCC2)Oc2ccc(NC(=O)Cn3cnnn3)cc2CC1=O	nt	i	nt	nt	i	nt
COc1ccc(C[C@@H]2CCc3cnnn3COC[C@@H](c3ccccc3)NC2=O)cc1	nt	nt	nt	nt	i	nt
C[C@@H]1CN([C@H](C)CO)C(=O)c2cc(NS(=O)(=O)c3cn(C)cn3)ccc2O[C@H]1CN(C)S(=O)(=O)c1ccccc1	nt	i	nt	nt	i	nt
CC(=O)Nc1ccc(S(=O)(=O)N2CCN(Cc3ccccc3[N+](=O)[O-])CC2)cc1	i	nt	i	i	43.9	i
COc1ccc(CC(=O)N2CCC(c3ccccc3)C2)cc1 (configuration not stated)	i	nt	i	i	44	i
CC(=O)N(C)C[C@@H]1Oc2ncc(-c3ccc(C#N)cc3)cc2C(=O)N([C@@H](C)CO)C[C@@H]1C	nt	i	nt	nt	i	nt
COc1cccc(NC(=O)COc2ncnc3sc(C)c(C)c23)c1	i	i	i	i	nt	i
Cc1nccn1-c1ccc(C(F)(F)F)cc1[N+](=O)[O-]	i	i	i	i	43	i
